This is a sample that favours compounds with a hit; in the whole collection about 2.1% have one here.
LMPTP block – LMPTP phosphatase inhibitors, primary screen, biochemical, fluorescence intensity, uHTS | Low molecular weight phosphotyrosine protein phosphatase (Homo sapiens), P24666 | recombinant LMPTP-A, OMFP fluorogenic substrate | inhibition, % at 20 µM | actives 0.22% (n = 360,000) | AID 651560, 2012;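 active = compounds that cut the enzyme signal by at least half of the control window in the single-dose screen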
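Assay system: LMPTP-A phosphatase enzyme | Input: 0.625 nM enzyme | Also added: Fluorogenic phosphatase substrate OMFP at 400 µM final | Compound dosing: One test concentration per compound, 20 µM, with 3% DMSO overall | Schedule: 50 min enzyme reaction at room temperature, protected from light | Signal: Fluorescence intensity | Benchmarks: no-enzyme and uninhibited controls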
SUMO1 PPI mod – modulators of SUMO1 protein-protein interactions, primary screen, biochemical, uHTS; Small ubiquitin-related modifier 1 (Homo sapiens), P63165; SUMO1 binding to a labelled peptide, TR-FRET, 1 h; inhibition, % at 20 µM; actives 0.33% (n = 360,000); AID 602429, 2012; in the data active = inhibition above about 37%
DNMT1 inh – human DNMT1 methyltransferase inhibitors, primary screen, biochemical, molecular beacon, fluorescence, HinP1I cleavage, uHTS; DNA (cytosine-5)-methyltransferase 1 (Homo sapiens), P26358; inhibition (reported as % activation of signal), % at 10 µM; actives 0.83% (n = 360,000); AID 588458, 2011; in the data active = inhibition above about 50%
Scp-1 inhibitor – Scp-1 phosphatase inhibitors, primary screen, biochemical, colorimetric, uHTS. Carboxy-terminal domain RNA polymerase II polypeptide A small phosphatase 1 (Homo …. Recombinant Scp1, phosphopeptide, malachite green phosphate absorbance. inhibition, % at 20 µM. actives 0.88% (n = 340,000);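 active = inhibition above about 50% at 20 µM, limit read from the data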
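Test system – truncated SCP-1 phosphatase (76-261aa) · Reagent – Phosphorylated 17-residue peptide substrate · Incubation – 45 min room-temperature reaction, 5 min colour, 30 min stabiliser · Detection – colorimetric phosphate reagent with accelerator and stabiliser, absorbance at 630 nm · Measure – % inhibition at 20 µM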
GRK2 inh – compounds blocking aptamer binding on GRK2 – biochemical, human GRK2, bead flow cytometry, HTS, primary screen. Beta-adrenergic receptor kinase 1 (Homo sapiens), P25098. FAM-aptamer displacement from GRK2. inhibition of aptamer binding, % at 10 µM. actives 0.59% (n = 330,000);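 active = inhibition of aptamer binding above 40%, roughly 3 SD of noise, on plates passing a quality check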;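 also: median bead fluorescence of bound FAM aptamer so fluorescent compounds give negative values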
Target sequence (P25098 whole entry, looked up): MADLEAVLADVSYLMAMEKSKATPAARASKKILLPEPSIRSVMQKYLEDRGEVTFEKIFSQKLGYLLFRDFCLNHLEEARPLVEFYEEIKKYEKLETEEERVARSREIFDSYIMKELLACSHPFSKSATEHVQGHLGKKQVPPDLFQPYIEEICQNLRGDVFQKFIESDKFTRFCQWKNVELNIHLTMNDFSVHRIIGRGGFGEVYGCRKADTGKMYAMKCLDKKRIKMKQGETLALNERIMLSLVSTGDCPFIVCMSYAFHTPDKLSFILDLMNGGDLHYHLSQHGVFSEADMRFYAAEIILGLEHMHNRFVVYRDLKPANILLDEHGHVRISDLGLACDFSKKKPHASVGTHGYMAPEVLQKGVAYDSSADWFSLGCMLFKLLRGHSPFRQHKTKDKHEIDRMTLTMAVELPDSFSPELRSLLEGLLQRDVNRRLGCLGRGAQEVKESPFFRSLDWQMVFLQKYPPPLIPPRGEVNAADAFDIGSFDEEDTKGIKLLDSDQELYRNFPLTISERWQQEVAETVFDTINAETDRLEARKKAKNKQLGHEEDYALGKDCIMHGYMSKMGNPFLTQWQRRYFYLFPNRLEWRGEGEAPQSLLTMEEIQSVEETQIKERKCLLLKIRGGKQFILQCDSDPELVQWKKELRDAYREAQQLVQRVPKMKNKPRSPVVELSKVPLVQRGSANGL
STEP block – STEP phosphatase inhibitors, primary screen, biochemical, fluorescence intensity, uHTS. Tyrosine-protein phosphatase non-receptor type 5 (Homo sapiens), P54829. recombinant STEP, OMFP fluorogenic substrate. inhibition, % at 20 µM. actives 0.25% (n = 360,000). AID 588621, 2011;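 active = inhibition at 20 µM, scaled per plate between control wells, above about 37%, limit read from the data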
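Measure: Control-normalized % inhibition with plate pattern correction | Test system: STEP phosphatase, cell-free reaction | Medium: pH 6.0 Bis-Tris with DTT and Tween 20 | Technique: Fluorescence, 480/540 nm | Times: Reaction 20 min, ambient temperature | Doses: Single compound dose of 20 µM, 1% DMSO final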
GRK2 inh confirm – GRK2 aptamer-displacing inhibitors, retest, confirmation, biochemical, cherry pick 1, bead flow cytometry. shares compounds with GRK2 inh. actives 4% (n = 2,000). bead-bound GRK2, FAM-aptamer displacement. aptamer displacement, % at 10 µM;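 active = aptamer displacement above 40%, near three times the noise of non-fluorescent compounds, on plates passing quality checks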;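 also: negative values mostly reflect intrinsic compound fluorescence rather than true enhancement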
Aptamer quench 1 – quenches fluorescent RNA aptamer, GRK2 hit artifact. 110 tested, under 10 active. AID 504521. fluorescence change (kMESF span), kMESF (no concentration beside the values). shares compounds with GRK2 inh. Fluorescent RNA aptamer beads, quenching, flow cytometry; active compounds read high;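 active = compounds whose bead fluorescence drops by more than 37 kMESF across the dose range, marking them as dye quenchers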
FAM quench CP1 – aptamer fluorescence quenching in GRK2 counter-screen | shares compounds with GRK2 inh | Carboxyfluorescein RNA aptamer on beads, flow cytometry quenching; active compounds read low | fluorescence response (% of DMSO), % at 10 µM | 2,000 tested, under 10 active | AID 504580;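 active = compounds that quench the bead-bound fluorescent RNA probe, cutting fluorescence to under half of the solvent control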;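 also: counterscreen run without GRK2 so only probe quenching by compound is measured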
GRK2 confirm 2 – GRK2 aptamer-displacing inhibitors, hit retest, confirmation, biochemical, cherry pick 2, bead flow cytometry | shares compounds with GRK2 inh | bead-bound GRK2, FAM-aptamer displacement | inhibition of aptamer binding, % at 10 µM | 360 tested, under 10 active;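 active = inhibition of aptamer binding above 40%, about triple the noise seen with nonglowing compounds, on plates passing quality control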;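 also: negative values mostly come from compounds that fluoresce themselves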
Aptamer quench 2 – fluorescence quenching of FAM-labeled RNA aptamer, dose response, artefact control for GRK2 aptamer inhibitor project, biochemical, flow cytometry, cherry pick 2; shares compounds with GRK2 inh; Streptavidin beads; change in fluorescence (kMESF span), kMESF (no concentration beside the values); 25 tested, under 10 active;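 active = compounds quenching the bead-bound labeled aptamer, with fluorescence dropping by more than 37 kMESF over the dose range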
FAM quench SP – counter-screen for GRK2 binding hits: quenchers of fluorescent RNA aptamer; shares compounds with GRK2 inh; carboxyfluorescein RNA aptamer beads, flow cytometry quenching; active compounds read low; fluorescence response vs DMSO, % at 10 µM; 360 tested, under 10 active; AID 588494;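 active = response vs DMSO under 50%, meaning signal dropped by over half, treated as fluorescence quencher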;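 also: labelled aptamer on streptavidin beads without GRK2 as a quench counter-screen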
FAM quench DR – quenchers of FAM-labeled RNA aptamer fluorescence, dose response, artefact control for GRK2 aptamer binding project, biochemical, powder set 1, flow cytometry; shares compounds with GRK2 inh; Bead-bound FAM RNA aptamer fluorescence quenching; active compounds read low; fluorescence ratio to DMSO, % at 11.1 µM; 35 tested, under 10 active; AID 588496, 2011;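 active = compounds that dim the fluorescent label, raw bead signal shifting by over 33 units between lowest and highest dose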
A number is an active result; - = inactive; . = no result shown.

SMILES	LMPTP block	SUMO1 PPI mod	DNMT1 inh	Scp-1 inhibitor	GRK2 inh	STEP block	GRK2 inh confirm	FAM quench CP1	others
CCc1ccc(NC(=O)c2cnc3scc(C)n3c2=O)cc1	-	-	-	-	-	-	.	.
COc1ccccc1-c1noc2c1C(=O)N(Cc1cn(Cc3ccccc3)nn1)CC2	-	-	-	.	.	-	.	.
Cc1oc(-c2ccccc2F)nc1CN1CCC(C(=O)NC2CCCc3ccccc32)CC1 (stereo not given)	-	-	-	-	-	-	-	-
Brc1cnc2nc(SCc3nc4ccccc4[nH]3)[nH]c2c1	-	-	-	-	-	-	.	.
COc1ccccc1CNC(=O)C(=O)NCC1OCCN1S(=O)(=O)c1ccc2c(c1)OCCO2 (stereo not given)	-	-	-	-	41.0	-	-	-
CCn1c(CNC(=O)COc2ccc(C(C)C)cc2)nnc1SCC(=O)Nc1ccc(F)cc1	-	-	-	-	-	-	.	.
O=C1c2cc(CO)cc(O)c2C(=O)c2c(O[C@@H]3OC(CO)[C@@H](O)[C@@H](O)[C@@H]3O)cccc21 (stereo not given in full)	-	-	-	-	-	-	.	.
CC1Sc2ccc(S(=O)(=O)CCC(=O)NCc3ccccc3)cc2NC1=O (stereo not given)	-	-	-	-	-	-	.	.	GRK2 confirm 2=-;FAM quench SP=-
COc1cc(C2OCC3C(c4ccc(OC5OC(CO)C(O)C(O)C5O)c(OC)c4)OCC23)ccc1O (stereo not given)	-	-	-	-	-	-	-	-
COc1cc(NC(=O)c2csc(-c3ccncc3)n2)cc(C(=O)Nc2cccc(C(F)(F)F)c2)c1	-	-	-	-	-	-	-	-
COc1ccc(Cn2nnc3c(=O)[nH]c(C4CCN(S(=O)(=O)c5ccc(C)cc5)CC4)nc32)cc1	-	-	-	-	-	-	.	.
CCN(CC)CCNC(=O)CNC(=O)c1nn(-c2ccc(OC)c(OC)c2)c(=O)c2ccccc12	-	-	-	-	-	-	-	-
Cc1cccc(NC(=O)CNCC(=O)Nc2cccc(C)c2C)c1C	-	-	-	-	-	-	.	.
O=C(c1ccccc1)N(c1ccccc1)c1nccc2ccccc12	-	-	-	-	.	-	.	.
COc1ccc(C(=O)CCC(=O)N2CCN(c3cc(C)ccc3C)CC2)cc1	-	-	-	-	87	-	-	-
Cc1ccccc1NC(=O)CCS(=O)(=O)c1ccc(Br)cc1	-	-	-	-	41	-	-	-	Aptamer quench 2=-;FAM quench DR=-
COc1ccc(NC(=O)N(C)C[C@H]2Oc3ccc(NC(=O)CCC(F)(F)F)cc3C(=O)N([C@H](C)CO)C[C@@H]2C)cc1	-	-	-	-	73.0	-	.	.	GRK2 confirm 2=-;FAM quench SP=-
CN1CCN(c2ccc(NC(=S)NC(=O)/C=C/c3ccco3)cc2)CC1	-	-	-	-	-	-	.	.
CCc1ccc(CN(C)CC(=O)Nc2ccc(S(=O)(=O)N3CCOCC3)cc2)cc1	-	-	-	-	99.0	-	-	-
COc1ccc(Cl)cc1-c1nc(SCC(=O)NC(C)C)n[nH]1	-	-	-	-	46	-	-	-
O=C(O)C(O)Cc1c[nH]c2ccccc12 (stereo not given)	-	-	-	-	67.0	-	-	-
COC(=O)c1ccccc1N1C(=O)[C@@H]2C(c3ccc(F)cc3)=NO[C@@H]2C1=O	-	-	-	-	-	-	.	.	GRK2 confirm 2=-;FAM quench SP=-
CC(C)(C)c1ccc(NC(=O)C2CCCN(c3cnccn3)C2)cc1 (stereo not given)	-	-	-	-	-	-	.	.
O=C(NCc1ccc(Cl)cc1)C(=O)c1cn(CC(=O)N2CCOCC2)c2ccccc12	-	-	-	-	45	-	-	-
Cc1cc(NC(=O)CCS(=O)(=O)c2ccc3c(c2)NC(=O)C(C)S3)ccc1Br (stereo not given)	-	-	-	-	-	-	.	.	GRK2 confirm 2=-;FAM quench SP=-
SMILES	LMPTP block	SUMO1 PPI mod	DNMT1 inh	Scp-1 inhibitor	GRK2 inh	STEP block	GRK2 inh confirm	FAM quench CP1	others
COc1ccccc1C(=O)Nc1ccccc1N1CCN(C(=O)c2ccc(Cl)cc2)CC1	-	-	-	-	-	-	.	.
S=C1NC[C@H](Cc2ccccc2)N1CCCCC1CCCCC1	-	-	-	-	-	-	.	.
CN(C)S(=O)(=O)c1ccc(N2CCCC2)c(C(=O)Nc2nc3c(ccc4ccccc43)s2)c1	-	-	-	-	-	-	.	.	GRK2 confirm 2=-;FAM quench SP=-
CCN1/C(=C/c2ccc3cc(C)ccc3[n+]2CC)Sc2ccc3sccc3c21	84.1	103.9	-	-	84.0	-	89.4	-	Aptamer quench 1=66.6
CC1Sc2ccc(S(=O)(=O)CCC(=O)NCc3ccc(Cl)cc3)cc2NC1=O (stereo not given)	-	-	-	-	48	-	-	-	GRK2 confirm 2=-;FAM quench SP=-
COc1ccc(CC2(CO)CCN(S(=O)(=O)c3c(C)nn(C)c3Cl)CC2)cc1	-	-	-	-	-	-	.	.
COc1ccccc1NC(=O)CCCc1nc(-c2ccc(OC)c(OC)c2)no1	-	-	-	-	-	-	.	.
